Rows were chosen to be rich in hits. Some 2.2% of all compounds tested hit in one or more screens of this group.
VIM-2 inh: inhibitors of Pseudomonas aeruginosa VIM-2 metallo-beta-lactamase; purified VIM-2, nitrocefin hydrolysis, epi-absorbance fluorescence; inhibition, % at 5.6 µM; hit rate 0.89% among 290,000; AID 1527;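 active = inhibition above the mean of all tested compounds plus 3 SD, cutoff set per screening run, cut at about 7.5% in these data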;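 also: red hydrolysis product quenches plate fluorescence so inhibitors raise well fluorescence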
PHOSPHO1 block: PHOSPHO1 (human) inhibition | hit rate 1.1% among 290,000 | recombinant PHOSPHO1, absorbance phosphatase assay | AID 1565 | inhibition, % at 13.3 µM | Q8TCT1; in the data active = inhibition above about 60%
Target sequence (Q8TCT1 whole entry, looked up): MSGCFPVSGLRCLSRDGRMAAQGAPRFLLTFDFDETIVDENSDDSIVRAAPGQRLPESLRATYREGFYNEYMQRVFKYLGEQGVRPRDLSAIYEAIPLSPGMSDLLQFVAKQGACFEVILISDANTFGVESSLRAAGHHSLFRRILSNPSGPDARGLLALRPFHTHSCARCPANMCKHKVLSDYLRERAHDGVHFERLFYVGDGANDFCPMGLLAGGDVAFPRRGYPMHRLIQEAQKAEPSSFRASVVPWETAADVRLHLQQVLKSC
IMP-1 inhibitor: blocks Pseudomonas aeruginosa IMP-1 metallo-beta-lactamase; inhibition, % at 5.6 µM; hit rate 0.45% among 290,000; purified IMP-1, nitrocefin hydrolysis, epi-absorbance fluorescence; AID 1556;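 active = inhibition above the mean plus 3 SD of all compounds in the same screening run, cut at about 4.5% in these data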
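Material – recombinant IMP-1 enzyme, purified · Amount – IMP-1 0.2 nM before substrate addition · Medium – HEPES buffer pH 7.1 with ZnSO4 and Brij 35 · Timing – 25 °C, 15 min preincubation, 25 min reaction · Measured by – plate fluorescence quenching by hydrolysis product, ex 480/em 530 nm · Read-out – percent enzyme inhibition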
PvdQ acylase: P. aeruginosa PvdQ acylase inhibition; purified PvdQ acylase, fluorescence plate reader; inhibition, % at 10 µM; hit rate 0.063% among 340,000; AID 488965; in the data active = inhibition above about 30%, passing the limit was not always enough
Yeast superoxide: caloric restriction mimetics inhibiting age-related superoxide in yeast; S. cerevisiae aged cells, superoxide DHE fluorescence; hits give low values; superoxide response (% of plate mean), % at 10 µM; hit rate 0.18% among 330,000;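 active = superoxide response under a set limit, about three screen SD below normal, cut at about 65% in these data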;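 also: yeast aged for seven days with compound at 30 °C before DHE staining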
Large screens that a line does not name were inactive.

COc1ccc(C2NCCc3c2[nH]c2ccccc32)cc1COc1ccc(F)cc1 (stereo not drawn)	PvdQ acylase 38.6
COC(=O)c1c(-c2cccnc2)csc1NC(=O)c1ccc2c(c1)OCO2	none
Cc1ccc(C)c(OCc2nnc(N)s2)c1	PHOSPHO1 block 72
O=C(CNc1ccc(Br)cc1)NC(=O)NC1CCCCC1	none (no result: VIM-2 inh, PHOSPHO1 block, IMP-1 inhibitor, Yeast superoxide)
CCNc1nc(NCC)n2c(SCC(=O)c3ccccc3F)nnc2n1	none
Cc1cc(C=O)c(C)n1-c1cccc(C(=O)O)c1	none
COc1ccc(CCNC(=O)c2ccc(OCC(=O)N3CCOCC3)c(OC)c2)cc1	none (no result: VIM-2 inh, PHOSPHO1 block, IMP-1 inhibitor)
CN(CC(=O)Nc1ccc(F)cc1)CC(=O)N1CCCC1	none (no result: VIM-2 inh, PHOSPHO1 block, IMP-1 inhibitor)
CSc1cccc(N2CC(C(=O)N3CCN(S(=O)(=O)c4ccccc4Cl)CC3)CC2=O)c1 (stereo not drawn)	none (no result: VIM-2 inh, PHOSPHO1 block, IMP-1 inhibitor)
O=C(NCCN1CCCC1)c1cccc(Cl)c1	PHOSPHO1 block 60
Cc1cccc(-n2c(=S)[nH]c3sc4c(c3c2=O)CCc2ccccc2-4)c1	none (no result: Yeast superoxide)
O=C(NCc1ccccn1)c1ccc(N2CCCC2)c([N+](=O)[O-])c1	PHOSPHO1 block 62.9
Cc1oc2c(C)c3oc(=O)c(CCC(=O)NCCCN4CCOCC4)c(C)c3cc2c1C	none
CN1Cc2c(N3CCOCC3)nc(SCc3ccccc3)c(C#N)c2CC1(C)C	PHOSPHO1 block 80
Cc1cc(-c2n[nH]c(=S)n2-c2ccccc2)nn1C	none
COc1ccccc1OCc1nc(C#N)c(NCCCn2ccnc2)o1	none
COc1ccccc1NC(=S)NCc1ccc2c(c1)OCO2	none
CCOC(=O)N1CCN(S(=O)(=O)c2ccc(OCC(=O)OC)c(Cl)c2)CC1	IMP-1 inhibitor 5.0
N#Cc1cccc(NC(=O)CN2CCN(Cc3ccccc3)CC2)c1	none
Cc1ccc(-c2ccc(/C=N\NC(=O)C3C(=O)NCC3c3ccccc3)o2)cc1Cl (stereo not drawn)	PHOSPHO1 block 60.4
COc1ccc([N+](=O)[O-])cc1NCc1ccccc1C	PHOSPHO1 block 60
CCOC(=O)c1cc2c(=O)n3ccccc3nc2n(CCOC)c1=NC(=O)c1ccncc1	VIM-2 inh 13
Cc1ccc(NC(=O)Cn2ncc3c([nH]c4ccccc43)c2=O)cc1Cl	PHOSPHO1 block 62.9
COC(=O)CSc1n[nH]c(=S)s1	none
Cc1cccc(-c2oc3ccc(-c4ccc5c(c4)OCO5)cc3c2C(=O)OCc2ccc(O)cc2)c1	none
CC1(C)Oc2ccc3ccc(=O)oc3c2-c2cn[nH]c21	VIM-2 inh 8.0
COC(=O)C1=C(C)NC2=C(C(=O)CCC2)C1c1ccc(-c2ccsc2C(=O)OC)o1 (stereo not drawn)	none
CCc1nn(C)c(-c2n[nH]c(=S)n2N)c1Cl	PHOSPHO1 block 62
O=C(COc1ccc(S(=O)(=O)N2CCOCC2)cc1Cl)NCc1ccco1	IMP-1 inhibitor 5.4
O=C(CSc1ncc(-c2ccc(F)cc2)[nH]1)NCc1ccco1	PHOSPHO1 block 74
COC(c1ccccc1)c1nnc(CCC(=O)NC2C3CC4CC(C3)CC2C4)o1 (stereo not drawn)	PHOSPHO1 block 60.1
COC(=O)c1ccccc1NC(=O)c1sc(N)nc1C	VIM-2 inh 10
O=C(NNC(=S)NC(=O)c1ccco1)c1ccc(NC(=O)c2ccccc2)cc1	PHOSPHO1 block 71
Nc1c(C(=O)c2ccc(Cl)cc2)sc2nsc(SCCN3CCOCC3)c12	PHOSPHO1 block 63
CCOc1cc(CNCCc2ccccc2)ccc1OCC(=O)NC(C)(C)C	none
Cc1ncc([N+](=O)[O-])n1CC(=O)Nc1ccc(Cl)cc1	none
CCN(C(=O)COC(=O)c1cccnc1SC)c1c(N)n(Cc2ccccc2)c(=O)[nH]c1=O	none (no result: VIM-2 inh, PHOSPHO1 block, IMP-1 inhibitor)
COc1cccc(Cn2c(=O)sc3ccccc3c2=O)c1	none
COc1cc(/C=C/C(=O)OCC(=O)N(C)CC(=O)Nc2ccc(F)cc2)ccc1OC(F)F	none (no result: VIM-2 inh, PHOSPHO1 block, IMP-1 inhibitor)
Cc1cc(Cl)ccc1OC(C)C(=O)NNC(=O)C1CCCCC1C(=O)O (stereo not drawn)	none
COc1ccccc1/C=C1\SC(=S)N(C(C(=O)O)c2ccccc2)C1=O (stereo not drawn)	VIM-2 inh 9.4
CCn1c(=S)sc2c(=O)n(CC(=O)Nc3ccccc3)c(C)nc21	none
CCN(CC)S(=O)(=O)c1cccc(NC(=O)COC(=O)CCC(=O)c2cccs2)c1	PHOSPHO1 block 73
OCC[C@@H]1C[C@@H](O)[C@H](O)[C@@]2(OCCc3ccccc32)O1	none
NC(=O)CNC(=O)c1cccc(Cl)c1	none
O=C(NCCO)c1cccc2c1-c1ccccc1C2=O	none
CCC(C)(C)NC(=O)C(c1ccc(C)o1)N(Cc1cccs1)C(=O)Cn1nnc2ccccc21 (stereo not drawn)	IMP-1 inhibitor 10.0
O=c1/c(=C/c2ccco2)sc2nc(-c3ccccc3Br)nn12	PHOSPHO1 block 98, IMP-1 inhibitor 5.2
O=C(CSc1ncccc1-c1nc2ccccc2[nH]1)NCc1ccco1	PHOSPHO1 block 61
Cc1ccc(-c2nnc(SCC(=O)n3c4c(c5ccccc53)CCCC4)o2)cc1	none (no result: PvdQ acylase)
O=C(Nc1ccc(F)cc1)c1ccc(NC(=O)C2CCCO2)cc1 (stereo not drawn)	IMP-1 inhibitor 7.7
CC(=O)Nc1ccc(NC(=O)CSc2ccc(-c3cccnc3)nn2)cc1	none
Cc1ccc(C2/C(=C(/O)c3cnn(-c4ccccc4)c3C)C(=O)C(=O)N2CCCN2CCOCC2)o1 (stereo not drawn)	none (no result: PvdQ acylase)
CC(c1ccc(F)cc1)n1c(-c2cccs2)n[nH]c1=S (stereo not drawn)	none
Nn1c(SCC(=O)NC(=O)NCc2ccco2)nnc1-c1ccc(OC(F)F)cc1	PHOSPHO1 block 93
COc1ccccc1C1C(C(N)=O)=C(C)Nc2ncnn21 (stereo not drawn)	IMP-1 inhibitor 6.8
COCCCn1c(=O)c2ccccc2n(CC(=O)NC2CCCCC2)c1=O	none
Cc1cc2oc(=O)cc(-c3ccccc3)c2c(C)c1-c1ccc(C#N)cc1	none (no result: VIM-2 inh, PHOSPHO1 block, IMP-1 inhibitor)
O=C(CCCCn1c(=O)[nH]c2ccccc2c1=O)NC1CCN(Cc2ccccc2)CC1	PHOSPHO1 block 63
CN(Cc1ccccc1)c1ccc(C(CC(N)=O)NC(=O)c2ccccc2)cc1[N+](=O)[O-] (stereo not drawn)	none
COCCn1c(C)cc(C(=O)COC(=O)c2ccc(Cl)c(S(N)(=O)=O)c2)c1C	none (no result: VIM-2 inh, PHOSPHO1 block, IMP-1 inhibitor)
O=C1CCCc2cc3c(cc21)CC1(C3)Cc2cc3c(cc2C1)C(=O)CCC3	none
Cc1ccc2nc3c(cc2c1)CN(Cc1ccco1)C(=NCC1CCCO1)S3 (stereo not drawn)	none
COC(=O)c1cc(S(=O)(=O)NCc2ccc3c(c2)OCO3)cn1C	PHOSPHO1 block 64
CCCc1cc(SCC(=O)Nc2c(C)n(C)n(-c3ccccc3)c2=O)n2c(nc3ccccc32)c1C#N	PHOSPHO1 block 99.8 (no result: PvdQ acylase)
COc1ccc(C(=O)Nc2ccccc2-c2ccccc2)cc1Cl	IMP-1 inhibitor 5.2
O=C(NCc1cccc(Br)c1)C1CC(c2ccccc2C(F)(F)F)=NO1 (stereo not drawn)	none (no result: VIM-2 inh, IMP-1 inhibitor)
